Hits are enriched below; roughly 3.3% of the tested compounds scored in any of these assays.
STAT3 act-1: increases IL-6 driven STAT3 reporter signal; U3A cells, IL-6 STAT3-luciferase reporter, luminescence; 100% = signal with IL-6 EC80 alone; activation (% of control), % at 5.6 µM; 0.91% of 190,000 active; AID 871;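 active = activation above the screen-wide mean of compound activation plus 3 SD, cut at about 130% in these data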
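Material: human STAT1-deficient U3A cells with stable STAT3-luciferase reporter / Probe or stimulus: IL-6 stimulus at 33 ng/mL final / Schedule: 1 h compound pre-exposure, 6 h IL-6 stimulation, 37 °C / Technique: luminescence / Read-out basis: percent of IL-6-only median luminescence / Control set: IL-6-only high control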
FXN GAA850 act: activators of GAA850 frataxin (FXN) promoter. 0.56% of 360,000 active. AID 540364. HEK293 lucGAA850 FXN promoter luciferase reporter, 24 h; percent of 10 µM SAHA response. activation, % at 6 µM;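 active = activation above the average of all compounds screened plus 3 SD, cutoff fixed separately per campaign, cut at about 7.5% in these data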
AHR activator: activators of human aryl hydrocarbon receptor | 2.5% of 320,000 active | activation, % at 5 µM | AID 2796 | AHR-responsive luciferase reporter cells, luminescence | P35869; in the data active = activation above about 47%
ABCB6 inh MLPCN: human ABCB6 transporter inhibition; Q9NP58; K562-ABCB6 porphyrin accumulation, flow cytometry, 1 h; stronger effect = lower value; fluorescence ratio to DMSO, % at 10 µM; 0.19% of 360,000 active;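 active = fluorescence ratio to DMSO below 75%, the collection mean minus 3 SD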;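 note: signal is porphyrin accumulated inside mitochondria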
STAT3 act-2: confirmation of STAT3 signaling activators; shares compounds with STAT3 act-1; U3A STAT3-luciferase reporter, IL-6 potentiation, luminescence; U3A cells lack STAT1; 100 means same as IL-6 alone; potentiation (% of control), % at 5.7 µM; 64% of 1,200 active;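 active = percent activation of the STAT3 luciferase reporter above a set limit taken from the earlier primary screen, cut at about 130% in these data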
NFkB act 2: activates NF-kappaB, counter-screen to STAT3 activators; shares compounds with STAT3 act-1; human cells, NF-kappaB reporter activation; activation (% of control), % at 5.7 µM; 11% of 1,200 active; in the data active = activation above about 120%;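 note: reporter induced by TNF-alpha stimulation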
STAT1 act: activates STAT1, counter-screen to STAT3 activators. NIH 3T3 STAT1-luciferase reporter, IFN-gamma, luminescence. 13% of 1,200 active. activation (% of control), % at 5.7 µM. shares compounds with STAT3 act-1;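 active = activation above the solvent-only control well mean plus 3 SD, set per screening run, cut at about 120% in these data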
AHR act cf: confirmation of human aryl hydrocarbon receptor activators. shares compounds with AHR activator. human cells, AHR-responsive luciferase reporter, luminescence. activation, % at 9 µM. 87% of 2,300 active; in the data active = activation above about 49%;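 note: HepG2 hepatoma cells carrying a DRE-driven firefly luciferase reporter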
PXR act counter: PXR activation, counter-screen for AHR activators | activation, % at 11.6 µM | 88% of 2,300 active | cell-based PXR reporter, luciferase luminescence | AID 434939 | shares compounds with AHR activator; in the data active = activation above about 11%;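 note: human hepatoma DPX-2 cells expressing full-length human PXR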
GAA30 FXN cntr: counter-screen for GAA850 frataxin promoter activators: GAA30 promoter activation; shares compounds with FXN GAA850 act; HEK293 lucGAA30 FXN promoter luciferase, 24 h; DMSO = 0%, 5 µM ipriflavone = 100%; activation, % at 6 µM; 66% of 1,900 active; AID 588350;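 active = mean activation above the mean of solvent-only control wells plus 3 SD, cut at about 22% in these data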;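 note: counterscreen of GAA850 promoter hits where activity marks nonselective or luminescence artifacts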
GAA850 confirm: GAA850 FXN promoter activation confirmation; shares compounds with FXN GAA850 act; HEK293 lucGAA850 FXN promoter luciferase reporter, 24 h; 100% = activation by SAHA; activation, % at 6 µM; 86% of 1,900 active; AID 588351;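 active = mean activation above a set limit taken from the primary screen, cut at about 8% in these data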
Large screens that a line does not name were inactive (follow-up assays come after a bar, where shown).

CN(C)c1cc(O)c(C(=S)Nc2ccccc2)c(N(C)C)c1	STAT3 act-1 145.5, AHR activator 125.5 | STAT3 act-2 135.8 | NFkB act 2 inactive | STAT1 act inactive | AHR act cf 101.9 | PXR act counter 114.6
COc1cc(OC)cc(-c2nc3ccccc3s2)c1	STAT3 act-1 203.0, AHR activator 89.9 | STAT3 act-2 179.8 | NFkB act 2 127.1 | STAT1 act 138.7 | AHR act cf 107.2 | PXR act counter 10.6
CCOC(=O)c1sc(Nc2nc3c(F)cccc3s2)cc1C	STAT3 act-1 144.8, FXN GAA850 act 10.7, AHR activator 52.5 | STAT3 act-2 150.0 | NFkB act 2 133.7 | STAT1 act inactive | GAA30 FXN cntr 105.9 | GAA850 confirm 41.8
CCCCC(CC)C(=O)N1CCN(C(=O)c2ccco2)CC1 (stereo not drawn)	none
Cc1ccc(NC(=O)c2cccc3c2C(=O)N(C2CCCCC2)C3)c(Cl)c1	none (no result: STAT3 act-1)
[O-][N+](=Cc1ccccc1)c1ccc(Cl)cc1	none (no result: STAT3 act-1, AHR activator)
c1ccc(-n2cnnc2SCc2nc3ccccc3s2)cc1	STAT3 act-1 140.4, FXN GAA850 act 7.8 | STAT3 act-2 152.2 | NFkB act 2 121.9 | STAT1 act 131.9 | GAA30 FXN cntr 93.7 | GAA850 confirm 26.4
O=C1c2cccc(NCCCNCCO)c2C(=O)c2cccc(NCCCNCCO)c21	none (no result: STAT3 act-1, AHR activator)
CC1=NNC(=O)C1CCC(=O)N/N=C\c1ccccc1[N+](=O)[O-] (stereo not drawn)	none
Clc1nnc(N/N=C/c2ccccc2)c2ccccc12	STAT3 act-1 159.2, AHR activator 81.9 | STAT3 act-2 162.7 | NFkB act 2 123.5 | STAT1 act 163.2 | AHR act cf 109.9 | PXR act counter 22.8
Cc1cc(C(=O)COc2ccc([N+](=O)[O-])cc2)c(C)n1C1CC1	none (no result: STAT3 act-1)
Cc1ccsc1/C=N\Nc1cn[nH]c(=O)c1Cl	none
COCCn1c(SCc2nc3ccccc3s2)nc2ccccc21	STAT3 act-1 147.2, FXN GAA850 act 8.4 | STAT3 act-2 145.9 | NFkB act 2 122.5 | STAT1 act 140.1 | GAA30 FXN cntr 99.1 | GAA850 confirm 31.1
COc1cc(NC(=O)c2cc3ccccc3o2)c(OC)cc1Br	STAT3 act-1 149.4, FXN GAA850 act 17.3 | STAT3 act-2 135.4 | NFkB act 2 inactive | STAT1 act inactive | GAA30 FXN cntr 24.1 | GAA850 confirm 15.9
Cc1oc2c(cc(NS(=O)(=O)c3cccs3)c3ccccc32)c1C(=O)OC(C)C	STAT3 act-1 153.6, AHR activator 92.2 | STAT3 act-2 inactive | NFkB act 2 inactive | STAT1 act inactive | AHR act cf 91.7 | PXR act counter 162.3
COc1ccc(O)c(-c2cc(-c3cccs3)[nH]n2)c1	STAT3 act-1 144.1, AHR activator 86.5 | STAT3 act-2 inactive | NFkB act 2 inactive | STAT1 act inactive | AHR act cf 138.5 | PXR act counter 26.3
CCOC(=O)CN1C(=O)Nc2ccc(Br)cc2C1c1ccccc1 (stereo not drawn)	none
O=C(NCCCN1CCOCC1)C(C(=O)c1ccccc1)n1ccccc1=O (stereo not drawn)	none
Cn1nc(-c2ccc(Cl)cc2)c2cc(C(=O)N3CCN(c4ccccc4)CC3)sc21	STAT3 act-1 138.3, AHR activator 100.7 | STAT3 act-2 142.8 | NFkB act 2 inactive | STAT1 act inactive | AHR act cf 73.8 | PXR act counter 33.7
O=c1c2ccccc2oc2nc(-c3ccco3)n(-c3ccccc3)c(=O)c12	STAT3 act-1 136.2, AHR activator 94.6 | STAT3 act-2 134.8 | NFkB act 2 inactive | STAT1 act inactive | AHR act cf 147.6 | PXR act counter 32.7
COc1ccccc1Cc1nc(-c2ccc(Br)o2)no1	STAT3 act-1 156.2, AHR activator 118.9 | STAT3 act-2 135.9 | NFkB act 2 inactive | STAT1 act 125.7 | AHR act cf 112.8 | PXR act counter 42.9
O=C(Cc1c[nH]c2ccccc12)Nc1nnc(C2CC2)s1	STAT3 act-1 136.6, AHR activator 90.9 | STAT3 act-2 168.3 | NFkB act 2 inactive | STAT1 act inactive | AHR act cf 90.4 | PXR act counter 20.2
CCOC(=O)c1sc(Nc2nc3ccc(OC)cc3s2)cc1C	none
CCCCn1c(N)c(N(CCOC)C(=O)COC(=O)CCOc2ccccc2)c(=O)[nH]c1=O	none (no result: STAT3 act-1)
C[C@H](NS(=O)(=O)c1ccccc1F)C(=O)OCC(=O)Nc1ccc2c(c1)OCCO2	none (no result: STAT3 act-1)
COc1ccccc1-c1sc2cc3c(cc2c1-c1ccc(O)cc1)OCO3	none (no result: STAT3 act-1)
c1ccc(-c2cc3c(-n4cccc4)ncnc3o2)cc1	STAT3 act-1 150.9, AHR activator 85.6 | STAT3 act-2 160.2 | NFkB act 2 inactive | STAT1 act inactive | AHR act cf 105.0 | PXR act counter 23.0
Cc1csc(-c2coc3cc(O)cc(C)c3c2=O)n1	STAT3 act-1 148.1, AHR activator 94.9 | STAT3 act-2 159.9 | NFkB act 2 inactive | STAT1 act 130.8 | AHR act cf 125.7 | PXR act counter 20.9
O=C(C1CCCCC1)N1CCc2ccccc21	none
CCOc1ccc2oc(C(=O)NNC(=O)c3ccccc3O)c(C)c2c1	none (no result: STAT3 act-1)
O=C(CN(C(=O)CNS(=O)(=O)c1ccccc1)c1ccc(F)cc1)NCc1ccco1	none (no result: STAT3 act-1)
COc1ccc(Br)cc1C(=O)Nc1ccccc1-c1ccccc1	STAT3 act-1 138.4, AHR activator 81.5 | STAT3 act-2 134.9 | NFkB act 2 inactive | STAT1 act inactive | AHR act cf 76.2 | PXR act counter 12.7
C[C@@H]1CN([C@H](C)CO)C(=O)CCCn2nncc2CO[C@@H]1CN(C)C(=O)Nc1ccnc(N2CCOCC2)c1	none (no result: STAT3 act-1, AHR activator)
Cc1nnsc1C(=O)Nc1ccccc1	none
CCOC(=O)c1cnc(-c2ccccc2)nc1N(C)C	STAT3 act-1 173.0, FXN GAA850 act 8.7 | STAT3 act-2 154.6 | NFkB act 2 inactive | STAT1 act 136.4 | GAA30 FXN cntr 119.6 | GAA850 confirm 40.7
